Screening results from PubChem.
Tb MetRS inh: Trypanosoma brucei MetRS inhibition; purified T. brucei MetRS, ATP depletion, Kinase-Glo luminescence; inhibition, % at 11.9 µM; actives 0.4% (n = 360,000); AID 624268;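 active means inhibition above a per-plate cutoff of the control wells' mean inhibition plus 3 SD, cut at about 5.5% in these data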;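 further: 0% = DMSO wells median and 100% = median of wells with control inhibitor compound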
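System: purified T. brucei MetRS enzyme / Detection: Kinase-Glo luciferase luminescence reporting remaining unconsumed ATP / Medium: HEPES buffer with MgCl2, KCl, DTT, spermine, BSA, pyrophosphatase / Replication: singlicate, one well per compound / Evaluation: percent inhibition relative to median high and low control wells / Schedule: 2 h aminoacylation at 25 °C after 15 min preincubation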
bovine MsrA act: bovine methionine sulfoxide reductase A activation; AID 602163; purified bovine MsrA, absorbance read-out; activation, % at 10.6 µM; actives 0.3% (n = 360,000); in the data active means activation above about 7.5%;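 further: 0% = vehicle and 100% = reference activator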
procasp7 counter: activates human procaspase-7, counter-screen for procaspase-3 activators; P55210; recombinant procaspase-7, Ac-DEVD-pNA absorbance 405 nm; D23A/D198A/D206A triple mutant, cannot self-cleave; scale: DMSO 0, 5 µM enzyme 100; activation, % at 8.5 µM; actives 0.093% (n = 330,000); AID 463210;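 active means percent activation above the screen-wide mean plus 3 SD, cut at about 25% in these data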
Target sequence (P55210 whole entry D23A/D198A/D206A): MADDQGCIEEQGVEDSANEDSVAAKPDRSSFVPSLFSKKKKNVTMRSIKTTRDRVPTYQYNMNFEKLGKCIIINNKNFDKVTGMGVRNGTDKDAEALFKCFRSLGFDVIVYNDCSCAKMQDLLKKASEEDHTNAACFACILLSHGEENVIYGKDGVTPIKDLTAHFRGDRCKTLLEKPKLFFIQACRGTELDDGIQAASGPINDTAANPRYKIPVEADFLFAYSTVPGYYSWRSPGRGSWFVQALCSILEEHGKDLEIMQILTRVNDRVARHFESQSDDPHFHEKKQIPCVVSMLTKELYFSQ
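buffer or medium = Zinc-free HEPES/NaCl buffer, pH 7.4 | material = Procaspase-7 triple mutant (PC-7 D3A) | input = 2 µM procaspase-7 mutant as dispensed | signal = Epi-absorbance of released pNA at 405 nm, two timepoints | timing = 1 h preincubation, 2 h reaction | replicates = singlicate compound testing | evaluation = % activation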
MsrA inhibitor: inhibitors of bovine MsrA | purified bovine MsrA, absorbance read-out | inhibition, % at 15.5 µM | actives 0.75% (n = 360,000) | AID 651718; in the data active means inhibition above about 4.5%;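 further: 0% = vehicle wells with enzyme and 100% = reference inhibitor wells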
proCasp3 act: activates human procaspase-3. actives 0.11% (n = 330,000). activation, % at 8.5 µM. recombinant procaspase-3 D3A, Ac-DEVD-pNA absorbance 405 nm. P42574. AID 463141;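 active means activation above the mean of all tested compounds plus 3 SD, cut at about 21% in these data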;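 further: 0% = DMSO alone and 100% = DMSO wells spiked with extra 5 µM PC-3 D3A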
Target sequence (P42574 whole entry D9A/D28A/D175A): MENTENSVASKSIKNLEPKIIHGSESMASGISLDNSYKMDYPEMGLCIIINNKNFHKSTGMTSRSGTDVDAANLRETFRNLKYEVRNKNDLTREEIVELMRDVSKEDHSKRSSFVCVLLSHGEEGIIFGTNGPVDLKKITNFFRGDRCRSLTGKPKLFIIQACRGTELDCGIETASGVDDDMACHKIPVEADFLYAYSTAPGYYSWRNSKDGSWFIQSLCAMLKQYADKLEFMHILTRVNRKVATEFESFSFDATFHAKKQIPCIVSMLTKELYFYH
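Test system: Procaspase-3 D3A mutant, all three cleavage aspartates alanine | Dosing: Single dose, 8.5 µM nominal compound, 0.8% DMSO | Schedule: 1 h preincubation, 2 h reaction | Technique: 405 nm absorbance of p-nitroaniline, reads at 0 and 120 min | Repeats: One well per compound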
* marks the source's active call; other numbers are inactive results; · = no result given. This is a sample that favours compounds with a hit; in the whole collection about 1.5% have one here.

SMILES | Tb MetRS inh | bovine MsrA act | procasp7 counter | MsrA inhibitor | proCasp3 act
C[C@H](CO)N1C[C@H](C)[C@@H](CN(C)C(=O)Nc2ccccc2)OCc2cn(nn2)CCCC1=O | · | · | · | -1.2 | ·
CCOC(=O)c1nn(-c2ccc3c(c2)OCO3)cc1O | 0.1 | 2.6 | -4.2 | 5.9* | -1.4
Nc1[nH]c(C(=O)c2ccc(Br)cc2)c(-c2ccc(Cl)cc2[N+](=O)[O-])c1C(=O)NCCc1c[nH]c2ccccc12 | · | · | · | 0.0 | ·
COc1ccc(C(=O)c2ccc(N3CCOCC3)c([N+](=O)[O-])c2)cc1 | -1.1 | -3.7 | 2.0 | 4.6* | 3.7
COC(=O)[C@]12C[C@H](CC(=O)NCCC(C)C)C(=O)N(Cc3ccccc3)C1=C[C@H](C(C)(C)C)O[C@@H]2C | · | · | · | -0.1 | ·
CCOCCn1c2ccccc2c2nc3ccccc3nc21 | -0.7 | -1.8 | -13.0 | 4.7* | -9.8
COc1cc(C(=O)NC2CCCCN(C)C2=O)cc(OC)c1OC (centres undefined) | · | · | · | -0.5 | ·
O=c1c2ccccc2oc2cc(NCCCN3CCOCC3)ccc12 | -0.3 | -3.0 | -7.5 | 4.6* | -9.8
COc1cccc(C(=O)N[C@H](C(=O)N2CCC[C@H]2C(=O)NCc2ccccc2)c2ccccc2)c1 | · | · | · | 0.3 | ·
Cc1ccc(-c2cc(C(=O)N/N=C/C=C/c3ccccc3)n[nH]2)s1 | -0.3 | -7.2 | -0.3 | 4.6* | -2.9
O=C1NC(=O)C(=CC=Cc2ccccc2)S1 | -0.1 | -7.3 | · | 4.6* | ·
CN(C)S(=O)(=O)c1ccc(/C(O)=C2/C(=O)C(=O)N(CCN3CCCCC3)C2c2cccnc2)cc1 (centres undefined) | 0.3 | -1.1 | · | 4.9* | ·
Cc1nccn1S(=O)(=O)c1ccc(Br)cc1Br | 0.3 | -0.3 | 3.5 | 5.5* | 6.6
CC(C)(C)c1cc(NC(=O)Nc2ccccc2)no1 | 0.8 | 8.2* | -6.1 | -0.6 | 8.5
O=C(O)c1ccccc1Nc1cc(Cl)c2nonc2c1[N+](=O)[O-] | 0.3 | -6.3 | -11.3 | 3.8 | -7.8
CC(=O)[C@@]1(O)Cc2c(O)c3c(c(O)c2[C@H](O[C@H]2C[C@H](N)[C@H](O)[C@H](C)O2)C1)C(=O)c1ccccc1C3=O | -0.2 | 1.3 | · | 4.6* | ·
CCCCS(=O)(=O)N1CCCc2nc(-c3ccc(Br)cc3)ccc21 | · | · | · | -0.2 | ·
COc1ccc2c(CC(=O)Nc3ccccc3OC)coc2c1 | -0.6 | -2.8 | -3.1 | -0.9 | -1.2
O=C(CN1C2=NCCN2c2ccccc21)c1ccc(Br)cc1 | 5.9* | -2.0 | -3.2 | -1.1 | -10.2
Cc1ccc(-n2sc3ccccc3c2=O)cc1S(=O)(=O)N1CCCCC1 | -0.2 | 3.8 | -32.9 | 1.0 | -27.8
O=C1N[C@H](Cc2ccccc2)COC(=O)[C@H](Cc2ccc(F)cc2)C/C=C\C[C@H]1CC(=O)N(CCO)Cc1ccccc1 | 0.6 | -7.6 | 3.7 | -0.1 | -7.5
O=C(NCC1CCN(C(=O)C(=O)c2cc3ccccc3o2)CC1)c1cccnc1 | · | · | · | 2.1 | ·
O=C(C(=O)N1CCC(CNC(=O)C2COc3ccccc3O2)CC1)c1cc2ccccc2o1 (centres undefined) | · | · | · | 1.4 | ·
O=c1c(-c2n[nH]c(=S)o2)cccn1Cc1ccccc1 | 0.3 | 1.8 | -15.5 | 4.6* | -17.1
O=c1c2ccccc2sn1-c1nccs1 | -0.3 | 17.0* | · | 0.7 | ·
SMILES | Tb MetRS inh | bovine MsrA act | procasp7 counter | MsrA inhibitor | proCasp3 act
CC(C)OC(=O)/C(=C\c1ccc2c(c1)c1ccccc1n2C)NC(=O)c1ccccc1 | 1.5 | -0.5 | 0.3 | 1.9 | -5.0
CCN(CC)CCCN1C(=O)C(O)=C(C(=O)c2cc3cccc(OC)c3o2)C1c1ccncc1 (centres undefined) | -0.3 | -3.8 | -6.2 | 4.8* | -4.3
CCN1CCN(CC(O)COC(C)C)CC1 (centres undefined) | -0.2 | 15.0* | -4.5 | -0.6 | -1.6
O=[N+]([O-])c1ccc2[nH]c(=S)sc2c1 | -0.2 | 9.6* | · | 1.4 | ·
Cc1cc(N)ccc1N1CCCC1 | 0.0 | 1.7 | -14.7 | · | -3.7
Cc1cc2c(c(=O)n1C1CC1)C(c1cccc(Cl)c1)C(C#N)=C(N)O2 (centres undefined) | 63.4* | -2.5 | -0.4 | -1.7 | 2.1
CCOC(=O)N[C@@H](Cc1cccnc1)C(=O)N1CCC[C@H]1C(=O)NCCc1ccccc1Cl | · | · | · | 0.3 | ·
O=C1COc2ccc(C(=O)CSc3nnc(Cc4ccccc4)o3)cc2N1 | -0.5 | -0.3 | -1.0 | 0.6 | 0.4
CNc1snc(C)c1C(=O)OC(C)C(=O)Nc1cccc(OC)c1 (centres undefined) | -0.4 | -10.1 | 5.2 | -0.8 | -6.9
COCCNC(=S)N/N=C(\C)c1ccc(OC)cc1 | -0.3 | -3.2 | -31.3 | 2.1 | -8.1
O=C(N/N=C/c1ccc2c(c1)OCCO2)c1ccncc1 | 0.5 | -4.2 | -1.6 | 4.5* | 4.9
O=C(C[n+]1cc(-c2ccccc2)n2c1CCC2)N1c2ccccc2Sc2ccccc21 | 0.3 | 1.0 | 2.9 | -0.3 | -6.7
COc1cccc(/C=N/NC(=S)Nc2cccc(C(=O)O)c2)c1 | 0.0 | -4.9 | -5.9 | 3.1 | -3.9
Cc1cccc(Nc2nc(N)c(C#N)c(CC#N)c2C#N)c1 | -0.5 | -5.0 | 2.3 | 4.6* | -5.5
c1ccc(SCc2nc3ccccc3[nH]2)cc1 | 6.5* | -0.2 | -1.6 | -2.6 | -3.5
COC(=O)c1ccc(-c2cccc(CN3CCN(c4ncc(Cc5ccccc5)cn4)CC3)c2)cc1 | · | · | · | 1.6 | ·
COCCN1Cc2cc(C(=O)OC)c3c(c2C1=O)c1cc(F)ccc1n3S(=O)(=O)c1cccc(C)c1 | · | · | · | 0.9 | ·
O=C(N/N=C/c1ccc(O)cc1O)c1ccc(NC(=O)C2CCCCC2)cc1 | 0.1 | -4.9 | 9.5 | 1.0 | 48.1*
CN(C)c1ccc(C=NNC(=S)Nc2ccc(F)cc2)cc1 | 0.0 | -9.5 | · | 3.3 | ·
COC(=O)c1cc2c(c3c4cc(C)ccc4n(S(=O)(=O)c4cccc(C)c4)c13)C(=O)N(Cc1ccc(C(F)(F)F)cc1)C2 | · | · | · | 0.5 | ·
COc1ccc(N2CCN(Cc3cc(=O)oc4cc5c(cc34)CCCC5)CC2)cc1 | -0.5 | -4.4 | 0.6 | 0.9 | -1.1
COc1ccc(CN2c3ccccc3C(=O)CS2(=O)=O)cc1OC | · | · | · | 0.6 | ·
Nc1cc2nsnc2cc1Br | 12.2* | 0.4 | -33.3 | 1.2 | -19.9
Cc1cccc(N(CC(=O)NC2CCCCC2)C(=O)CCCC(=O)Nc2ccccn2)c1 | -0.6 | -3.0 | 3.7 | -1.1 | 0.1
Nc1nc2c(ncn2[C@@H]2O[C@H](C(=O)N[C@H](Cc3ccccc3)C(=O)O)[C@@H](O)[C@H]2O)c(=O)[nH]1 | · | · | · | 0.7 | ·
CN(N=Cc1ccc2c(c1)OCO2)C(=O)c1ccccc1N | · | · | · | 1.9 | ·
COc1ccc(C=C2OC(=O)C(C(C)=O)=C2O)cc1 | -0.3 | -10.7 | · | 9.1* | ·
